Activity calls are given as the source filed them. How the calls were made is not given here.
Experiments:
[1] = system: MDCK; experiment: Cytotoxicity against dog MDCK cells assessed as alteration of cell morphology up to 100 uM by microscopic analysis; type: cell-based, Canis lupus familiaris
Outline: (§1)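 Uninfected host-cell cultures were exposed to compound and examined by microscopy. Cytotoxicity was expressed as the minimum cytotoxic concentration (MCC) causing a microscopically detectable alteration of normal cell morphology.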

[2] = Cytotoxicity against cat CRFK cells assessed as alteration of cell morphology up to 100 uM by microscopic analysis; type: cell-based, Felis catus; outline: as §1
[3] = system: Vero; experiment: Cytotoxicity against african green monkey Vero cells assessed as alteration of cell morphology up to 100 uM by microscopic analysis; type: cell-based; conditions: chlorocebus sabaeus; outline: as §1
[4] = system: HeLa; experiment: Cytotoxicity against human HeLa cells assessed as alteration of cell morphology up to 100 uM by microscopic analysis; type: cell-based; outline: as §1
[5] = system: HEL; experiment: Cytotoxicity against human HEL cells assessed as alteration of cell morphology up to 100 uM by microscopic analysis; type: cell-based; outline: as §1
[6] = system: Human immunodeficiency virus 2; experiment: Antiviral activity against Human immunodeficiency virus 2 ROD infected in human CEM cells assessed as reduction of virus-induced giant cell formation at 250 uM after 4 to 5 days; type: functional, organism-based; conditions: CCRF-CEM
Outline: (§2)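 CEM cells at 3 × 10^5 cells/mL were infected with HIV at 100 CCID50 per mL in the presence of compound dilutions. They were held 4–5 days at 37 °C in humidified CO2. Syncytium (giant cell) formation was scored microscopically, and EC50 was taken as the concentration inhibiting giant cell formation by 50%.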

[7] = system: Human immunodeficiency virus 1; experiment: Antiviral activity against Human immunodeficiency virus 1 3B infected in human CEM cells assessed as reduction of virus-induced giant cell formation at 250 uM after 4 to 5 days; type: functional, organism-based; conditions: CCRF-CEM; outline: as §2
[8] = system: Feline coronavirus; experiment: Antiviral activity against Feline coronavirus infected in cat CRFK cells assessed as reduction of virus-induced cytopathogenicity at 250 uM; type: functional, organism-based
[9] = system: Felid alphaherpesvirus 1; experiment: Antiviral activity against Feline herpes virus infected in cat CRFK cells assessed as reduction of virus-induced cytopathogenicity at 250 uM; type: functional, organism-based
[10] = system: Influenza B virus; experiment: Antiviral activity against Influenza B virus infected in dog MDCK cells assessed as reduction of virus-induced cytopathogenicity at 250 uM; type: functional, organism-based
Outline: (§3)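 Confluent cell monolayers were infected with 100 CCID50 of virus while exposed to varying compound concentrations. Cytopathicity was scored once it was complete in untreated infected controls. EC50 was taken as the concentration that reduced virus-induced cytopathogenicity by 50%.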

[11] = system: Influenza A virus; experiment: Antiviral activity against Influenza A virus H3N2 infected in dog MDCK cells assessed as reduction of virus-induced cytopathogenicity at 250 uM; type: functional, organism-based; outline: as §3
[12] = system: Influenza A virus; experiment: Antiviral activity against Influenza A virus H1N1 infected in dog MDCK cells assessed as reduction of virus-induced cytopathogenicity at 250 uM; type: functional, organism-based; outline: as §3
[13] = system: Punta Toro virus; experiment: Antiviral activity against Punta Toro virus infected in african green monkey Vero cells assessed as reduction of virus-induced cytopathogenicity at 250 uM; type: functional, organism-based
Outline: (§4)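 Confluent monolayers (HEL fibroblasts, Vero, or HeLa cells as listed) were infected with 100 CCID50 of virus in the presence of varying compound concentrations. Virus-induced cytopathicity or plaque formation was scored once cytopathicity was complete in untreated infected controls. EC50 was taken as the concentration reducing cytopathogenicity or plaque formation by 50%.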

[14] = system: Sindbis virus; experiment: Antiviral activity against Sindbis virus infected in african green monkey Vero cells assessed as reduction of virus-induced cytopathogenicity at 250 uM; type: functional, organism-based; outline: as §4
[15] = system: Coxsackievirus B4; experiment: Antiviral activity against Coxsackievirus B4 infected in african green monkey Vero cells assessed as reduction of virus-induced cytopathogenicity at 250 uM; type: functional, organism-based; outline: as §4
[16] = system: Mammalian orthoreovirus 1; experiment: Antiviral activity against Reovirus 1 infected in african green monkey Vero cells assessed as reduction of virus-induced cytopathogenicity at 250 uM; type: functional, organism-based; outline: as §4
[17] = system: Human respirovirus 3; experiment: Antiviral activity against Parainfluenza virus 3 infected in african green monkey Vero cells assessed as reduction of virus-induced cytopathogenicity at 250 uM; type: functional, organism-based; outline: as §4
[18] = system: Respiratory syncytial virus; experiment: Antiviral activity against Respiratory syncytial virus long infected in human HeLa cells assessed as reduction of virus-induced cytopathogenicity at 250 uM; type: functional, organism-based; outline: as §4
[19] = system: Vesicular stomatitis virus; experiment: Antiviral activity against Vesicular stomatitis virus infected in human HeLa cells assessed as reduction of virus-induced cytopathogenicity at 250 uM; type: functional, organism-based; outline: as §3
[20] = system: Human alphaherpesvirus 1; experiment: Antiviral activity against thymidine kinase-deficient, ACV-resistant Herpes simplex virus 1 KOS infected in human HEL cells assessed as reduction of virus-induced cytopathogenicity at 250 uM; type: functional, organism-based; outline: as §3
[21] = system: Vesicular stomatitis virus; experiment: Antiviral activity against Vesicular stomatitis virus infected in human HEL cells assessed as reduction of virus-induced cytopathogenicity at 250 uM; type: functional, organism-based; outline: as §3
[22] = system: Human alphaherpesvirus 2; experiment: Antiviral activity against Herpes simplex virus 2 G infected in human HEL cells assessed as reduction of virus-induced cytopathogenicity at 250 uM; type: functional, organism-based; conditions: strain G; outline: as §4
[23] = system: Human alphaherpesvirus 1; experiment: Antiviral activity against Herpes simplex virus 1 KOS infected in human HEL cells assessed as reduction of virus-induced cytopathogenicity at 250 uM; type: functional, organism-based; outline: as §4

Row | Structure (SMILES) | Activity [1] | Activity [2] | Activity [3] | Activity [4] | Activity [5] | inhibition [6] | inhibition [7] | inhibition [8] | inhibition [9] | inhibition [10] | inhibition [11] | inhibition [12] | inhibition [13] | inhibition [14] | inhibition [15] | inhibition [16] | inhibition [17] | inhibition [18] | inhibition [19] | inhibition [20] | other results
1 | CCOc1ccc(NC(=O)[C@H]2C[C@@H](P(=O)(OCC)OCC)N(C)O2)cc1 (racemic) | Non-toxic | Non-toxic | Non-toxic | Non-toxic | Non-toxic | inactive | inactive | inactive | inactive | inactive | inactive | inactive | inactive | inactive | inactive | inactive | inactive | inactive | inactive | inactive | inhibition [21]: inactive; inhibition [22]: inactive; inhibition [23]: inactive
2 | CCOP(=O)(OCC)[C@@H]1C[C@H](C(=O)Nc2cc(OC)c(OC)c(OC)c2)ON1C (racemic) | Non-toxic | Non-toxic | Non-toxic | Non-toxic | Non-toxic | inactive | inactive | inactive | inactive | inactive | inactive | inactive | inactive | inactive | inactive | inactive | inactive | inactive | inactive | inactive | inhibition [21]: inactive; inhibition [22]: inactive; inhibition [23]: inactive
3 | CCOP(=O)(OCC)[C@H]1C[C@H](C(=O)Nc2cccc(C#N)c2)ON1C (racemic) | Non-toxic | Non-toxic | Non-toxic | Non-toxic | Non-toxic | inactive | inactive | inactive | inactive | inactive | inactive | inactive | inactive | inactive | inactive | inactive | inactive | inactive | inactive | inactive | inhibition [21]: inactive; inhibition [22]: inactive; inhibition [23]: inactive
4 | CCOP(=O)(OCC)[C@@H]1C[C@H](C(=O)Nc2cccc(C#N)c2)ON1C (racemic) | Non-toxic | Non-toxic | Non-toxic | Non-toxic | Non-toxic | inactive | inactive | inactive | inactive | inactive | inactive | inactive | inactive | inactive | inactive | inactive | inactive | inactive | inactive | inactive | inhibition [21]: inactive; inhibition [22]: inactive; inhibition [23]: inactive
5 | CCOP(=O)(OCC)[C@H]1C[C@H](C(=O)Nc2ccc(C#N)cc2)ON1C (racemic) | Non-toxic | Non-toxic | Non-toxic | Non-toxic | Non-toxic | inactive | inactive | inactive | inactive | inactive | inactive | inactive | inactive | inactive | inactive | inactive | inactive | inactive | inactive | inactive | inhibition [21]: inactive; inhibition [22]: inactive; inhibition [23]: inactive
6 | CCOP(=O)(OCC)[C@@H]1C[C@H](C(=O)Nc2cccc(C(C)=O)c2)ON1C (racemic) | Non-toxic | Non-toxic | Non-toxic | Non-toxic | Non-toxic | inactive | inactive | inactive | inactive | inactive | inactive | inactive | inactive | inactive | inactive | inactive | inactive | inactive | inactive | inactive | inhibition [21]: inactive; inhibition [22]: inactive; inhibition [23]: inactive
7 | CCOP(=O)(OCC)[C@H]1C[C@H](C(=O)Nc2cccc(C)c2)ON1C (racemic) | Non-toxic | Non-toxic | Non-toxic | Non-toxic | Non-toxic | inactive | inactive | inactive | inactive | inactive | inactive | inactive | inactive | inactive | inactive | inactive | inactive | inactive | inactive | inactive | inhibition [21]: inactive; inhibition [22]: inactive; inhibition [23]: inactive
8 | CCOP(=O)(OCC)[C@H]1C[C@H](C(=O)Nc2cccc(OC)c2)ON1C (racemic) | Non-toxic | Non-toxic | Non-toxic | Non-toxic | Non-toxic | inactive | inactive | inactive | inactive | inactive | inactive | inactive | inactive | inactive | inactive | inactive | inactive | inactive | inactive | inactive | inhibition [21]: inactive; inhibition [22]: inactive; inhibition [23]: inactive
